Experimental data published in PMC9082783 (RSC Advances, 2018).
“Also recorded” adds a separate entry of the source. Read-outs that look alike come from different tables or passages of the source.

Assays:
Jack bean urease [1] = biological target: T1, Jack bean urease (Canavalia ensiformis, UniProt P07374); experiment: In vitro urease inhibitory activity; format: biochemical
Hemolytic activity = format: cell-based; details: bovine, erythrocyte (RBC) suspension, pH 7.4
Outline: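 Bovine blood collected in EDTA, diluted in 0.9% NaCl and centrifuged at 1000 × g for 10 min. Erythrocytes were resuspended in PBS pH 7.4. Test compound solution (10 mg/mL stock) was mixed with the RBC suspension and incubated 30 min at room temperature. PBS served as negative control, Triton X-100 as positive control. Triplicate runs; mean ± SEM; % hemolysis calculated by formula.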

Jack bean urease [2] = biological target: T1, Jack bean urease; experiment: Kinetic analysis of urease inhibition; format: biochemical
Outline: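 Jack bean urease (5 U/mL enzyme solution) in potassium phosphate buffer (10 mM K2HPO4, 1 mM EDTA, 10 mM LiCl, pH 8.2) at 37 °C. Ammonia read by indophenol method at 625 nm. Initial velocities taken from per-minute readings up to 10 min. Mode from Lineweaver–Burk plots; Ki from secondary plot with linear least-squares fit.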

T1 sequence (P07374 whole entry, looked up): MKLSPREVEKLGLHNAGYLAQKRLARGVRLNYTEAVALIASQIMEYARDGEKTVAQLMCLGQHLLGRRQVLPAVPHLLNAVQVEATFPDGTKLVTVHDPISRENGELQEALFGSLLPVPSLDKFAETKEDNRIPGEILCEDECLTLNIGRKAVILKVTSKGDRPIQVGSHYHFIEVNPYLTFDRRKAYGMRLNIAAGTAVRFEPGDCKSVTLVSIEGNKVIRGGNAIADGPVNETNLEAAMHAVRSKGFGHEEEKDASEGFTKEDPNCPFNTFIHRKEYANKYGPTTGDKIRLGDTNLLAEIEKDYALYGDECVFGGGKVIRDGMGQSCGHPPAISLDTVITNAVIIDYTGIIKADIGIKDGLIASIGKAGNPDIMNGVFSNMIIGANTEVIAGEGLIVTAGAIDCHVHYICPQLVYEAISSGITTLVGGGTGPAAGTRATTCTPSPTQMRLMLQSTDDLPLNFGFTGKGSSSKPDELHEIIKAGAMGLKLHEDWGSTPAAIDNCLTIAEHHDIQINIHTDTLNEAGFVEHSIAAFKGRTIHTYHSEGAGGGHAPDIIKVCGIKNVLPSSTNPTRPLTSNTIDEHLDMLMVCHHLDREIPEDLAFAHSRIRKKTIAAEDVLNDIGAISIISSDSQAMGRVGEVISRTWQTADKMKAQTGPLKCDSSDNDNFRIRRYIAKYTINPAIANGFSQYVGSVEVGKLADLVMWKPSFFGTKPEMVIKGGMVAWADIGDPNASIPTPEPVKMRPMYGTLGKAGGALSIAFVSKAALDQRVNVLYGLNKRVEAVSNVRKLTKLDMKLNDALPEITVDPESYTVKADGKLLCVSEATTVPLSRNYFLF

Row | SMILES | IC50 (Jack bean urease [1]) | hemolysis at 30 min (Hemolytic activity) | also measured
1 | Cc1ccc(NC(=O)CCCSc2nnc(CCCc3c[nH]c4ccccc34)o2)c(C)c1 [Compound 8g, N-(2,4-dimethylphenyl)-4-({5-[3-(1H-indol-3-yl)propyl]-1,3,4-oxadiazol-2-yl}sulfanyl)butanamide] | 200 ± 12.2 nM | 1.41 ± 0.01% | –
2 | CCc1ccc(NC(=O)CCCSc2nnc(CCCc3c[nH]c4ccccc34)o2)cc1 [Compound 8c] | 17.5 ± 6.5 nM | 0.62 ± 0.02% | Ki (Jack bean urease [2]): 3 nM; Vmax (ΔA/Min) (Jack bean urease [2]; 8c concentration 0.017 μM): 6.119 × 10^−5 ΔA/Min; Vmax (ΔA/Min) (Jack bean urease [2]; 8c concentration 0.034 μM): 4.599 × 10^−5 ΔA/Min; Inhibition type (Jack bean urease [2]; Lineweaver-Burk plot): non-competitively; also recorded: Non-competitive
3 | Cc1cccc(C)c1NC(=O)CCCSc1nnc(CCCc2c[nH]c3ccccc23)o1 [Compound 8h] | 25.1 ± 8.3 nM | 2.63 ± 0.02% | –
4 | CCc1cccc(C)c1NC(=O)CCCSc1nnc(CCCc2c[nH]c3ccccc23)o1 [Compound 8j] | 37.5 ± 5.8 nM | 9.63 ± 0.05% | –
5 | Cc1ccc(NC(=O)CCCSc2nnc(CCCc3c[nH]c4ccccc34)o2)cc1 [Compound 8f] | 102 ± 29.9 nM | 3.51 ± 0.04% | –
6 | CC(C)(C)CC(C)(C)c1ccc(OCCO)cc1 [Triton X, reference compound] | – | 89.11 ± 0.01% | –
7 | Cc1cccc(NC(=O)CCCSc2nnc(CCCc3c[nH]c4ccccc34)o2)c1 [Compound 8e] | 32.3 ± 11.9 nM | 5.92 ± 0.02% | –
8 | Cc1cc(C)cc(NC(=O)CCCSc2nnc(CCCc3c[nH]c4ccccc34)o2)c1 [Compound 8i] | 124 ± 31.8 nM | 7.32 ± 0.03% | –
9 | CCOc1ccc(NC(=O)CCCSc2nnc(CCCc3c[nH]c4ccccc34)o2)cc1 [Compound 8a] | 52.3 ± 4.4 nM | 3.16 ± 0.05% | –
10 | NC(N)=S [Thiourea, reference compound] | – | – | IC50 (Jack bean urease [1]; read-out: Urease activity IC50 ± SEM, Jack bean urease 5 U/mL, 100 mM urea, pH 8.2, 30 min at 37 °C, triplicate): 4750 ± 54.6 nM
11 | CCc1ccccc1NC(=O)CCCSc1nnc(CCCc2c[nH]c3ccccc23)o1 [Compound 8b] | 54.2 ± 21.1 nM | 2.41 ± 0.03% | –
12 | Cc1ccccc1NC(=O)CCCSc1nnc(CCCc2c[nH]c3ccccc23)o1 [Compound 8d] | 71.7 ± 15.2 nM | 5.18 ± 0.03% | –
